High-throughput results deposited in PubChem BioAssay by Sanford-Burnham Center for Chemical Genomics.
CCR6 antagonist: CCR6 (human) receptor antagonism; P51684; CHO-K1 CCR6 PathHunter beta-arrestin, luminescence, CCL20-stimulated; inhibition, % at 20 µM; 0.49% of 340,000 active; AID 493098;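 active = compounds whose inhibition of the agonist-driven luminescence signal at 20 µM reaches about 50%, limit read from the data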;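 also: cells stimulated with CCL20 at 14 nM final; plate controls were DMSO with CCL20 for no effect and DMSO without agonist for full effect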
Target sequence (P51684 whole entry, looked up): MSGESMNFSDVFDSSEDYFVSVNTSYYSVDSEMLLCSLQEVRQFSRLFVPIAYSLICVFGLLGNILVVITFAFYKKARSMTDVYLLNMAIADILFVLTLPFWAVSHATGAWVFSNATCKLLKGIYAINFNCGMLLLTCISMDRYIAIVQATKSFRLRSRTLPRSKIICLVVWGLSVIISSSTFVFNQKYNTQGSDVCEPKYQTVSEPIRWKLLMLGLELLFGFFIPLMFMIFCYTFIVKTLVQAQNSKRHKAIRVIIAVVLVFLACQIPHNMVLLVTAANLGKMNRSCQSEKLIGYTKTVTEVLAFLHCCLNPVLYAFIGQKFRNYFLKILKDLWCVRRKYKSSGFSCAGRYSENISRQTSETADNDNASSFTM
H9c2 TAG inh: triacylglycerol accumulation inhibition; H9c2 cells, Nile Red lipid (TAG) fluorescence; cells loaded with 200 µM oleic acid; inhibition, % at 12.5 µM; 0.66% of 230,000 active; AID 651582;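 active = pattern-corrected inhibition of lipid staining of at least 50% with the nuclear-stain viability signal not falling by more than 50%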;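 also: 0% = DMSO wells and 100% = triacsin C control wells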
CXCR6 inh: blocks human CXCR6 beta-arrestin recruitment; inhibition, % at 20 µM; CHO-K1 PathHunter CXCR6 beta-arrestin, luminescence; 0.36% of 360,000 active; O00574; in the data active = inhibition above about 34%, passing the limit was not always enough;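 also: antagonist mode with CXCL16 agonist at 10 nM final; 0% = 10 nM CXCL16 with DMSO and 100% = unstimulated wells without agonist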
EBI2 antag: EBI2 (human) antagonism; P32249; EBI2 beta-arrestin recruitment, luminescence, 7a,25-OHC stimulated; inhibition, % at 5 µM; 0.81% of 360,000 active; AID 651636; in the data active = inhibition above about 38%;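 also: enzyme fragment complementation signal reports receptor beta-arrestin coupling in cells; 0% = agonist plus DMSO wells and 100% = wells without agonist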
Target sequence (P32249 whole entry, looked up, the tested form may be a part): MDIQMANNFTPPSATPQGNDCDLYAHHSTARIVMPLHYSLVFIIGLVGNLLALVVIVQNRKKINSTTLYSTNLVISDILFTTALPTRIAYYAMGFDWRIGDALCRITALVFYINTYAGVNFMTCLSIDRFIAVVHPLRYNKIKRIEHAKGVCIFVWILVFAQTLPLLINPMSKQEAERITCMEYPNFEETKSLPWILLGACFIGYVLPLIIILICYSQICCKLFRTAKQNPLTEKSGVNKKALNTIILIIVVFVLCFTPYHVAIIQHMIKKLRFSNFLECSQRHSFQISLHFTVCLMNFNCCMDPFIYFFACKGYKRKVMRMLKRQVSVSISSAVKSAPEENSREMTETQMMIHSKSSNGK
APJ ag: agonists of human APJ apelin receptor | activation, % at 20 µM | 0.11% of 330,000 active | P35414 | CHO-K1 APJ PathHunter beta-arrestin, luminescence; 0% DMSO wells, 100% apelin;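 active = activation more than six SD over the plate average, tested at 20 µM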;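 also: 0% = DMSO alone and 100% = apelin-13 at 10 nM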
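assay system = CHO-K1 APJ beta-arrestin complementation cell line | input = cell density 1000 per well | dosing = compound 20 µM once, DMSO 1% | timing = compound 90 min 25 °C, reagent 1 h | measured by = luminescence from split beta-galactosidase complementation, Galacton Star/Emerald II substrate | read-out basis = APJ agonist activity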
APJ antagonist: blocks the human apelin receptor APJ; AID 2521; CHO-K1 APJ beta-arrestin complementation, luminescence; 0.32% of 330,000 active; P35414; inhibition, % at 20 µM;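 active = inhibition above about 40% at 20 µM, limit read from the data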;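 also: cells challenged with 10 nM apelin-13 agonist together with compound; plate controls were apelin-13 plus DMSO wells for no effect and DMSO wells lacking apelin-13 for full effect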
EBI2 conf: confirmation of human EBI2 receptor antagonists | 29% of 2,400 active | inhibition, % at 5 µM | AID 651997 | shares compounds with EBI2 antag | EBI2 beta-arrestin luminescence, 7a,25-OHC antagonism;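 active = inhibition of at least 50%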
EBI2 agonist: EBI2 agonism counter-screen; EBI2-expressing cells, agonist mode, luminescence, 60 min; 0% vehicle, 100% 7α,25-dihydroxycholesterol control; activation, % at 5 µM; 2,400 tested, under 10 active; AID 652000; shares compounds with EBI2 antag;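 active = activation of at least 50%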
bGal counter: beta-galactosidase inhibition counter-screen | shares compounds with EBI2 antag | purified beta-galactosidase, luminescent Galacton Star, 15 min | inhibition, % at 5 µM | 1% of 2,400 active;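 active = replicate-average signal at least 3 plate SD below neutral wells, shown as high inhibition, flagging enzyme-inhibiting false positives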;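 also: 0% = DMSO wells with enzyme and 100% = wells lacking enzyme; higher means stronger loss of beta-gal luminescence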
* = called active by the depositor; · = not tested or not shown; ! = a repeat was not active. Hits are enriched below; roughly 1.9% of the tested compounds scored in any of these assays.

SMILES	CCR6 antagonist	H9c2 TAG inh	CXCR6 inh	EBI2 antag	APJ ag	APJ antagonist	EBI2 conf	EBI2 agonist	bGal counter
CCN(CC(=O)Nc1ccccc1C(F)(F)F)C(=O)c1ccccc1OCc1ccc(F)cc1	8.0	-20.7	0.0	10.3	·	·	·	·	·
COc1ccc(CCC(=O)N2CCN(C(=O)c3ccccc3)CC2)cc1	-0.5	·	8.7	55.1*	0.6	13.8	39.9	2.4	-1.0
CN(C(=O)c1cccc(NC(=O)Cc2ccc(NC(=O)C3CCN(S(=O)(=O)c4cccc([N+](=O)[O-])c4)CC3)cc2)c1)C1CCC1	9.1	-9.8	-4.6	76.5*	·	·	14.3	-2.0	-3.7
Cn1cccc1Cc1nnc(SCC(=O)Nc2ccc(F)cc2)n1CCc1ccccc1	1.8	-8.3	0.1	50.5*	0.2	-0.4	34.0	0.6	1.6
O=C(N/N=C/c1ccc[nH]1)c1ccccc1OCc1ccc(F)cc1	1.5	4.7	-4.7	-16.2	-3.2	-9.6	·	·	·
CN1CCN(C(=O)/C=C/c2ccccc2)CC1	-0.9	·	4.1	44.8*	-0.2	12.3	9.6	-1.3	-6.4
COC1OC2COC(c3ccccc3)OC2C2OC12 (centres undefined)	8.3	-12.6	-1.4	9.1	·	·	·	·	·
COc1ccccc1N(CC(=O)NCc1ccccc1C)S(=O)(=O)c1ccc(C)cc1	22.7	·	1.3	-2.1	-1.9	8.4	·	·	·
COc1ccc2cc(C(=O)N3CCN(c4cccc(C)c4C)CC3)[nH]c2c1	9.0	·	6.3	84.5*	-0.6	5.7	56.7*	-1.1	-14.9
N#Cc1ccc(C23CC4(C2)[C@H](CN(Cc2cccnc2)[C@@H]4c2ccccc2)C3c2ccccc2)cc1 (some centres undefined)	9.7	25.4	-3.5	71.6*	1.3	-55.6	30.4	-0.7	-5.3
COC(=O)C1CCN(C(=O)COc2ccc(Cl)cc2)CC1	-2.7	-9.7	2.5	61.7*	0.5	7.3	57.3*	0.6	9.7
Cc1ccc(C)c(S(=O)(=O)N2CCN(CC(=O)Nc3ccc4c(c3)CCC4)CC2)c1	13.0	·	-0.7	47.0*	-4.3	-9.1	28.5	1.3	5.2
O=C(c1cc2cc(F)ccc2[nH]1)N1CCN(C(=O)c2ccco2)CC1	-14.6	·	-8.5	67.3*	2.4	-65.4	36.5	-0.5	3.5
N#Cc1c(SCC(N)=O)nsc1SCc1ccc(Cl)cc1	5.5	-12.3	-6.9	1.8	-0.4	-5.3	·	·	·
Cc1ccc(-c2cc(-c3ccccc3Cl)c(C#N)c(N)n2)o1	25.6	-9.1	2.3	16.9	-4.9	21.2	·	·	·
O=C(/C=C/c1ccc(Cl)cc1)N1CCN(CCN2C(=O)c3cccc4cccc(c34)C2=O)CC1	18.6	-9.4	0.4	96.7*	·	·	80.8*	-0.5	-12.1
CCCN(CC(=O)Nc1ccccc1OC)C(=O)c1cc(-c2ccccc2)nn1-c1ccccc1	18.1	-3.6	8.0	10.0	-4.1	4.5	·	·	·
Cc1ccc2oc(=O)c3cnn(CC(=O)N4CCc5ccccc5C4)c3c2c1	14.6	-7.4	4.0	46.8*	-0.5	23.1	15.4	-1.1	-13.0
CCCc1nc2ccc(NC(=O)c3cccs3)cc2c(=O)n1Cc1ccc(Cl)cc1	-9.5	14.8	2.1	42.8*	-1.5	6.3	20.0	2.6	6.0
COc1ccc(/C=C2\SC(N3CCCCC3)=NC2=O)cc1	5.3	·	-0.1	53.5*	1.3	21.3	30.0	4.7	5.4
CCCCN(C(=O)C1CCN(C(=O)c2ccccc2C)CC1)c1c(N)n(CC(C)C)c(=O)[nH]c1=O	7.7	-1.0	-6.5	9.7	·	·	·	·	·
Cc1noc(C)c1C(=O)Nc1cccc(S(=O)(=O)N2CCOCC2)c1	-4.2	-5.1	-10.9	2.4	1.2	8.3	·	·	·
CCOC(=O)c1ccc(N=c2sc(C(=O)OC)cc(=O)n2CCCN2CCOCC2)cc1	10.5	12.7	10.3	68.3*	-3.7	13.9	67.1*!	-0.5	-12.1
Cc1cc(=O)c2c(N(C)C)cccc2[nH]1	·	-0.5	4.4	-10.4	·	·	·	·	·
COc1ccccc1N1CCN(C(=O)c2cc3cc(F)ccc3[nH]2)CC1	0.0	·	-5.5	87.1*	-2.3	10.7	58.4*	1.6	3.9
SMILES	CCR6 antagonist	H9c2 TAG inh	CXCR6 inh	EBI2 antag	APJ ag	APJ antagonist	EBI2 conf	EBI2 agonist	bGal counter
COC(=O)[C@@]1(C(C)C)N=C(c2cc(OC)c(OC)c(OC)c2)[C@]2(O1)C(=O)N(C)c1ccccc12	·	·	5.1	1.4	·	·	·	·	·
Cc1ccc2[nH]c(C(=O)N3CCN(C(c4ccccc4)c4ccccc4)CC3)cc2c1	8.6	0.1	2.2	89.2*	-2.2	-4.3	86.3*	-0.8	-11.3
CCOC(=O)C1CCN(C(=O)COc2ccc(Cl)cc2)CC1	7.2	-6.6	5.9	75.1*	5.3	8.2	54.3*	-2.0	-10.0
COc1ccc(OCCN2CCC(C(=O)NC(c3ccc(Cl)cc3)c3ncccc3C)CC2)cc1 (centres undefined)	·	-26.5	6.1	55.0*	·	·	16.9	-1.8	-14.0
COc1ccc(C(=O)CC(=O)C(=O)Nc2cccc(F)c2)cc1	18.8	·	13.4	6.5	-0.6	4.6	·	·	·
COc1cc2c3c(c1OC)C(=O)CC3CCCC2 (centres undefined)	·	·	-3.7	0.3	·	·	·	·	·
CN(C)C(CNC(=O)C1CCN(C(=O)/C=C/c2ccccc2)CC1)c1ccccc1 (centres undefined)	14.2	·	-4.2	72.2*	0.7	18.4	41.8	0.8	3.2
CC(CC(=O)Nc1ccc(Cl)c(S(=O)(=O)N2CCOCC2)c1)c1ccccc1 (centres undefined)	8.1	-2.1	-12.5	1.3	-2.2	-17.0	·	·	·
O=C(NCc1ccc(F)cc1F)[C@@H]1CCCN1C(=O)[C@@H]1CCCN1C(=O)c1ccc(Cl)cc1	·	·	-1.1	-6.4	·	·	·	·	·
Cc1ccc(-n2nnnc2-c2ccccc2Br)cc1	-1.5	-5.6	2.5	37.8*	-0.4	-4.5	45.2	-1.8	-17.3
CN1CCN(C(=O)c2cc(=O)c3cc(Cl)cc(Cl)c3o2)CC1	4.2	·	5.7	-8.5	-1.1	19.8	·	·	·
CCCC(=O)c1ccc(N2CCN(C(=O)c3ccc(Br)cc3)CC2)c(F)c1	-2.0	·	-4.4	70.7*	2.6	-20.2	29.0	2.8	8.5
C[C@H](CO)N1C[C@H](C)[C@@H](CN(C)S(=O)(=O)c2ccccc2)Oc2c(NC(=O)NC3CCCCC3)cccc2C1=O	-3.0	13.0	-8.3	-3.9	-2.5	15.3	·	·	·
